Active and inactive are the calls of the source. The calls are words filed in the database; no cut-off is given here.
Tests used:
Format in all cases: cell-based
[1] = molecular target: Glutamate NMDA receptor; Grin1/Grin2a (Rattus norvegicus) (UniProt P35439+Q00959); assay: Potentiation of rat recombinant GluN1/GluN2A expressed in Xenopus laevis oocytes assessed as increase in glutamate/glycine-induced current response at 30 uM by two-electrode voltage clamp technique relative to control
Procedure, shortened: (§1)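 Two-electrode voltage clamp at −40 mV on Xenopus oocytes coexpressing GluN1 with GluN2A, 2B, 2C or 2D. […] Compounds came from 20 mM DMSO stocks, with 0.05–0.5% final DMSO. Some GluN2A oocytes were injected with K-BAPTA to limit current run-up. Recording solution was pH 7.4, 23 °C.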

[2] = molecular target: Glutamate NMDA receptor; Grin1/Grin2c (Rattus norvegicus) (UniProt P35439+Q00961); assay: Potentiation of rat recombinant GluN1/GluN2C expressed in Xenopus laevis oocytes assessed as increase in glutamate/glycine-induced current response at 30 uM by two-electrode voltage clamp technique relative to control; procedure, shortened: as §1
[3] = molecular target: Glutamate NMDA receptor; Grin1/Grin2b (Rattus norvegicus) (UniProt P35439+Q00960); assay: Potentiation of rat recombinant GluN1/GluN2B expressed in Xenopus laevis oocytes assessed as increase in glutamate/glycine-induced current response at 30 uM by two-electrode voltage clamp technique relative to control; procedure, shortened: as §1
[4] = molecular target: Glutamate NMDA receptor; Grin1/Grin2c (Rattus norvegicus, UniProt P35439+Q00961); assay: Potentiation of rat recombinant GluN1/GluN2C expressed in Xenopus laevis oocytes assessed as increase in glutamate/glycine-induced current response by two-electrode voltage clamp technique relative to control
[5] = molecular target: Ionotropic glutamate receptor NMDA 1/2D (Rattus norvegicus) (UniProt P35439+Q62645); assay: Potentiation of rat recombinant GluN1/GluN2D expressed in Xenopus laevis oocytes assessed as increase in glutamate/glycine-induced current response at 30 uM by two-electrode voltage clamp technique relative to control; procedure, shortened: as §1

| Activity [1] [%] | Activity [2] | Activity [3] [%] | Activity [5] [%] | SMILES | max activation [2] [%] | EC50 [4] [µM] |
| --- | --- | --- | --- | --- | --- | --- |
| 96 | 93% | 105 | 89 | CNC(=O)c1ccc(C2C(C(=O)c3cccnc3)=C(O)C(=O)N2CCc2c[nH]c3ccccc23)cc1 (stereo unspecified) |  |  |
| 112 | 85% | 70 | 74 | COC(=O)c1ccc(C2C(C(=O)c3cccnc3)=C(O)C(=O)N2CCc2c[nH]c3cccc(C)c23)cc1 (stereo unspecified) |  |  |
| 86 | 123% | 82 | 83 | NS(=O)(=O)c1ccc(C2C(C(=O)c3cccnc3)=C(O)C(=O)N2CCc2c[nH]c3ccccc23)cc1 (stereo unspecified) | 130 |  |
| 106 | 94% | 83 | 77 | CC(=O)C1=C(O)C(=O)N(CCc2c[nH]c3ccccc23)C1c1ccc([N+](=O)[O-])cc1 (stereo unspecified) |  |  |
| 100 | 93% | 94 | 88 | CC(=O)C1=C(O)C(=O)N(CCc2c[nH]c3ccccc23)C1c1ccc(C(=O)O)cc1 (stereo unspecified) |  |  |
| 93 | 102% | 85 | 75 | COC(=O)c1ccc(C2C(C(C)=O)=C(N)C(=O)N2CCc2c[nH]c3ccccc23)cc1 (stereo unspecified) |  |  |
| 92 | 109% | 90 | 80 | COC(=O)c1ccc(C2C(C(=O)c3cccc(OC)c3)=C(O)C(=O)N2CCc2c[nH]c3ccccc23)cc1 (stereo unspecified) |  |  |
| 118 | 101% | 86 | 89 | CN(C)C(=O)c1ccc(C2C(C(=O)c3cccnc3)=C(O)C(=O)N2CCc2c[nH]c3ccccc23)cc1 (stereo unspecified) |  |  |
| 96 | 84% | 93 | 98 | COC(=O)c1ccc(C2C(C(=O)c3cccnc3)=C(O)C(=O)N2CCCc2c[nH]c3ccccc23)cc1 (stereo unspecified) |  |  |
| 96 | 113% | 83 | 80 | COC(=O)c1ccc(C2C(C(=O)c3cccnc3)=C(O)C(=O)N2CCc2coc3ccccc23)cc1 (stereo unspecified) |  |  |
| 74 | 114% | 88 | 73 | CNS(=O)(=O)c1ccc(C2C(C(=O)c3cccnc3)=C(O)C(=O)N2CCc2c[nH]c3ccccc23)cc1 (stereo unspecified) |  |  |
| 99 | 114% | 83 | 93 | COC(=O)c1ccc(C2C(C(C)=O)=C(O)C(=O)N2CCc2c[nH]c3ccccc23)cc1F (stereo unspecified) |  |  |
| 101 | 90% | 92 | 91 | NC(=O)c1ccc(C2C(C(=O)c3cccnc3)=C(O)C(=O)N2CCc2c[nH]c3ccccc23)cc1 (stereo unspecified) |  |  |
| 111 | 106% | 87 | 85 | COC(=O)c1ccc(C2C(C(=O)c3cccnc3)=C(O)C(=O)N2CCc2cn(C)c3ccccc23)cc1 (stereo unspecified) |  |  |
| 98 | 100% | 89 | 94 | N#Cc1ccc(C2C(C(=O)c3cccnc3)=C(O)C(=O)N2CCc2c[nH]c3ccccc23)cc1 (stereo unspecified) |  |  |
| 106 | 84% | 101 | 87 | COC(=O)c1ccc(C2C(C(=O)c3ccncc3)=C(O)C(=O)N2Cc2c[nH]c3ccccc23)cc1 (stereo unspecified) |  |  |
| 106 | 97% | 78 | 75 | COC(=O)c1ccc(C2C(C(=O)c3ccccn3)=C(O)C(=O)N2CCc2c[nH]c3ccccc23)cc1 (stereo unspecified) |  |  |
| 88 | 113% | 95 | 83 | COC(=O)c1ccc(C2C(C(C)=O)=C(O)C(=O)N2CCc2c[nH]c3ccccc23)cc1Cl (stereo unspecified) |  |  |
| 99 | 94% | 88 | 94 | COC(=O)c1cccc(C2C(C(C)=O)=C(O)C(=O)N2CCc2c[nH]c3ccccc23)c1 (stereo unspecified) |  |  |
| 96 | 102% | 95 | 83 | CC(=O)C1=C(O)C(=O)N(CCc2c[nH]c3ccccc23)C1c1ccc(C(=O)OC(C)C)cc1 (stereo unspecified) |  |  |
| 112 | 94% | 90 | 91 | COC(=O)c1ccc(C2C(C(=O)c3cccnc3)=C(O)C(=O)N2CCc2c[nH]c3ccc(OC)cc23)cc1 (stereo unspecified) |  |  |
| 108 | 88% | 91 | 86 | COC(=O)c1ccc(C2C(C(C)=O)=C(O)C(=O)N2CCc2c[nH]c3ccccc23)cc1C (stereo unspecified) |  |  |
| 99 | 85% | 81 | 66 | CC(=O)C1=C(O)C(=O)N(CCc2c[nH]c3ccccc23)C1c1ccc(C(=O)OC(C)(C)C)cc1 (stereo unspecified) |  |  |

More lines, now with the values behind:

| SMILES | Activity [1] [%] | Activity [2] | Activity [3] [%] | Activity [5] [%] | max activation [2] [%] | EC50 [4] [µM] |
| --- | --- | --- | --- | --- | --- | --- |
| COC(=O)c1ccc(C2C(C(=O)c3cccc(Cl)c3)=C(O)C(=O)N2CCc2c[nH]c3ccccc23)cc1 (stereo unspecified) | 107 | 145% | 83 | 83 | 145 | 8.7 |
| CCCC(=O)OC1=C(C(C)=O)C(c2ccc(C(=O)OC)cc2)N(CCc2c(C)[nH]c3ccccc23)C1=O (stereo unspecified) | 112 | 186% | 93 | 93 | 184 | 17 |
| COC(=O)c1ccc(C2C(C(C)=O)=C(OC(C)=O)C(=O)N2CCc2c[nH]c3ccccc23)cc1 (stereo unspecified) | 95 | 120% | 90 | 92 | 173 | 52 |
| COC(=O)c1ccc(C2C(C(C)=O)=C(OC)C(=O)N2CCc2c[nH]c3ccccc23)cc1 (stereo unspecified) | 109 | 127% | 91 | 82 | 163 | 37 |
| COC(=O)c1ccc(C2C(C(C)=O)=C(O)C(=O)N2CCc2c[nH]c3ccccc23)c(C)c1 (stereo unspecified) | 101 | 129% | 95 | 85 | 165 | 35 |
| COC(=O)c1ccc(C2C(C(C)=O)=C(O)C(=O)N2CCc2c[nH]c3ccccc23)c(F)c1 (stereo unspecified) | 93 | 123% | 96 | 91 | 155 | 37 |
| COC(=O)c1ccc(C2C(C(=O)c3cccc(F)c3)=C(O)C(=O)N2CCc2c[nH]c3ccccc23)cc1 (stereo unspecified) | 98 | 133% | 83 | 78 | 136 | 11 |
| COC(=O)c1ccc(C2C(C(=O)c3ccccc3)=C(O)C(=O)N2CCc2c[nH]c3ccccc23)cc1 (stereo unspecified) | 116 | 143% | 85 | 79 | 161 | 17 |
| CCC(=O)C1=C(O)C(=O)N(CCc2c[nH]c3ccccc23)C1c1ccc(C(=O)OC)cc1 (stereo unspecified) | 85 | 160% | 77 | 78 | 204 | 24 |
| COC(=O)c1ccc(C2C(C(=O)c3cccnc3)=C(O)C(=O)N2CCc2c[nH]c3c(Cl)cccc23)cc1 (stereo unspecified) | 90 | 127% | 85 | 78 | 128 | 7 |
| COC(=O)c1ccc(C2C(C(=O)c3ccncc3)=C(O)C(=O)N2CCn2cnc3ccccc32)cc1 (stereo unspecified) | 104 | 84% | 107 | 89 |  |  |
| CCOC(=O)c1ccc(C2C(C(C)=O)=C(O)C(=O)N2CCc2c[nH]c3ccccc23)cc1 (stereo unspecified) | 104 | 201% | 83 | 91 | 237 | 15 |
| COC(=O)c1ccccc1C1C(C(C)=O)=C(O)C(=O)N1CCc1c[nH]c2ccccc12 (stereo unspecified) | 88 | 99% | 78 | 93 |  |  |
| COC(=O)c1ccc(C2C(C(C)=O)=C(O)C(=O)N2CCc2c[nH]c3ccccc23)cc1OC (stereo unspecified) | 98 | 92% | 80 | 86 |  |  |
| COC(=O)c1ccc(C2C(C(C)=O)=C(O)C(=O)N2CCc2c(C)[nH]c3ccccc23)cc1 (stereo in doubt; 106a) |  |  |  |  | 259 |  |
| COC(=O)c1ccc(C2C(C(C)=O)=C(O)C(=O)N2CCc2ccccc2)cc1 (stereo unspecified) | 108 | 95% | 117 | 99 |  |  |
| COC(=O)c1ccc(C2C(C(C)=O)=C(O)C(=O)N2CCc2c(C)[nH]c3ccccc23)cc1 (stereo in doubt; 106b) |  | inactive |  |  |  |  |
| COC(=O)c1ccc(C2C(C(=O)c3ccncc3)=C(O)C(=O)N2CCc2c[nH]cn2)cc1 (stereo unspecified) | 101 | 89% | 95 | 94 |  |  |
| COC(=O)c1ccc(C2C(C(C)=O)=C(O)C(=O)N2CCc2c(C)[nH]c3ccccc23)cc1 (racemic) | 97 | 179% | 88 | 95 | 217 |  |

Reference: ChEMBL document CHEMBL3232993, “Design, synthesis, and structure-activity relationship of a novel series of GluN2C-selective potentiators” (J Med Chem, 2014)
